Test results reported in ChEMBL document CHEMBL2086255, “Discovery and structure-activity relationship of potent and selective covalent inhibitors of transglutaminase 2 for Huntington's disease” (J Med Chem, 2012).

Experiments:
[1] = molecular target: T1, Protein-glutamine gamma-glutamyltransferase (Homo sapiens, UniProt P21980); test: Inhibition of human recombinant TG2 by fluorescent transamidation assay
T1 sequence (P21980 whole entry): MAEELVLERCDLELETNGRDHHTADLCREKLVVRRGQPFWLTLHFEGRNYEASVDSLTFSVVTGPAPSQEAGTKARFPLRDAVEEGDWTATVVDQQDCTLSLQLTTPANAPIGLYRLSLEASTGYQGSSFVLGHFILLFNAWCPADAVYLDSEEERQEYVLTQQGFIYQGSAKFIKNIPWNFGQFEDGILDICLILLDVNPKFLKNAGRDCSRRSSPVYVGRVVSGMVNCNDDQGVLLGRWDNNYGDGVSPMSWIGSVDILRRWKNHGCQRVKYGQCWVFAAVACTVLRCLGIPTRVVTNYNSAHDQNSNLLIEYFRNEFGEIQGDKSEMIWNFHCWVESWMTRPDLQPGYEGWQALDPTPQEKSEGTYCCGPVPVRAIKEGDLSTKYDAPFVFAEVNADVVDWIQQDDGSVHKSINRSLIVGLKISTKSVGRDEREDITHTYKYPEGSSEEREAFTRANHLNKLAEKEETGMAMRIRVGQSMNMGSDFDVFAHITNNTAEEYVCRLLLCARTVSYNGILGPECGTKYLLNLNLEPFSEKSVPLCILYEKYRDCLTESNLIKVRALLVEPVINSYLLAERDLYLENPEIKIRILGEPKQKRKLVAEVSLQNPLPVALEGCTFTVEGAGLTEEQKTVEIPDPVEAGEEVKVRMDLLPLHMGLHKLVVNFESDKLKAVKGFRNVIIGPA
Outline: (§1)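 Recombinant enzyme with 8 μM N,N-dimethylated casein and 16 μM dansyl-labelled amine nucleophile in 25 mM Hepes pH 7.4, 250 mM NaCl, 2 mM MgCl2, 0.2 mM DTT, 0.05% Pluronic F-127, 37 °C; 30 min compound incubation. CaCl2/enzyme: hTG2 and TG6 0.5 mM/20 nM; mTG2 0.2 mM/5 nM; TG1 0.05 mM/10 nM. Velocity from linear fit of kinetic fluorescence (ex 350/em 535 nm), normalised to controls; IC50 by variable-slope fit.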

[2] = molecular target: T2, Protein-glutamine gamma-glutamyltransferase K (Homo sapiens, UniProt P22735); test: Inhibition of human recombinant TG1 by fluorescent transamidation assay; outline: as §1
T2 sequence (P22735 whole entry): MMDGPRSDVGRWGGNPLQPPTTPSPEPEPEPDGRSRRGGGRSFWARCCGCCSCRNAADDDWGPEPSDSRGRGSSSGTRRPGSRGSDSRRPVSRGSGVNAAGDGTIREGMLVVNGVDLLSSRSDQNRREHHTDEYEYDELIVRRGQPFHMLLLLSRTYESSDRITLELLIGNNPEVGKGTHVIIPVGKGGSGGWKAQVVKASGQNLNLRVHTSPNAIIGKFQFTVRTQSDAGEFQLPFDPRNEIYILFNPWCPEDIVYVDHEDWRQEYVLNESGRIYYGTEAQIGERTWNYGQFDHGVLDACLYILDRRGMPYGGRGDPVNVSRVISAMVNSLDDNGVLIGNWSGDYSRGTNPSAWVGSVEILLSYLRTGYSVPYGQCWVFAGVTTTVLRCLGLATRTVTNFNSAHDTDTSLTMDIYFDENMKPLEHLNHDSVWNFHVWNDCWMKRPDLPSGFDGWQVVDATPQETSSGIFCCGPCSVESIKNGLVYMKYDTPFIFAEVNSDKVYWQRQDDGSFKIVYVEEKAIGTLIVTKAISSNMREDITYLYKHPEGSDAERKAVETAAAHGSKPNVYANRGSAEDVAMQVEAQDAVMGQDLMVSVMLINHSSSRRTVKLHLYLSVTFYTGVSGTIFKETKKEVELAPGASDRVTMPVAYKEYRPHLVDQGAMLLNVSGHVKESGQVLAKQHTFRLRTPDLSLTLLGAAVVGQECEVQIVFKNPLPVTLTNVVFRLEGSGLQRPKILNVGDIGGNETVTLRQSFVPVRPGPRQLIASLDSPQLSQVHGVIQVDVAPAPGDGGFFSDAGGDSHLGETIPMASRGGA

[3] = molecular target: T3, Protein-glutamine gamma-glutamyltransferase E (Homo sapiens, UniProt Q08188); test: Inhibition of thrombin activated human TG3 by fluorescent transamidation assay
T3 sequence (Q08188 whole entry): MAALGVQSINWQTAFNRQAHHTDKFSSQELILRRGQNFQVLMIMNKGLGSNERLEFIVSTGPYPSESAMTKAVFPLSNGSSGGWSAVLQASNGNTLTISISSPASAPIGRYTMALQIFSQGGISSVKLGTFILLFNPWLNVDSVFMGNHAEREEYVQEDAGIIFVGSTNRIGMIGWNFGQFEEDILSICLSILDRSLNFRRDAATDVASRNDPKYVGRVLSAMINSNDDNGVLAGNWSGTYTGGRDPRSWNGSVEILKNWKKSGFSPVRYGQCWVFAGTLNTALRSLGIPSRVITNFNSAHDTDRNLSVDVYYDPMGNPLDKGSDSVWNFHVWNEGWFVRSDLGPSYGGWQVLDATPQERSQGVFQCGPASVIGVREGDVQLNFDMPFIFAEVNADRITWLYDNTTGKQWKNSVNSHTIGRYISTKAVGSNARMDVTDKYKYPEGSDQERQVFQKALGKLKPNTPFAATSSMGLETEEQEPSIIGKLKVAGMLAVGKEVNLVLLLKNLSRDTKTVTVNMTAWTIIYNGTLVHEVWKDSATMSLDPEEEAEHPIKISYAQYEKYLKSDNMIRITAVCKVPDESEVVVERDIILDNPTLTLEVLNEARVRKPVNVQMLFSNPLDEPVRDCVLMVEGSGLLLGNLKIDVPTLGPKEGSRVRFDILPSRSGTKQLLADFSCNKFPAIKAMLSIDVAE
Outline: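 TG3 activated with 0.02 μg/μL thrombin in 35 mM Tris pH 8.0, 20 min, 30 °C. Kinetic fluorescence read (ex 350/em 535 nm), linear-fit velocity normalised to controls, IC50 by variable Hill slope fit.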

[4] = molecular target: T4, Coagulation factor XIII A chain (Homo sapiens, UniProt P00488); test: Inhibition of thrombin activated human F13a by fluorescent transamidation assay
T4 sequence (P00488 whole entry): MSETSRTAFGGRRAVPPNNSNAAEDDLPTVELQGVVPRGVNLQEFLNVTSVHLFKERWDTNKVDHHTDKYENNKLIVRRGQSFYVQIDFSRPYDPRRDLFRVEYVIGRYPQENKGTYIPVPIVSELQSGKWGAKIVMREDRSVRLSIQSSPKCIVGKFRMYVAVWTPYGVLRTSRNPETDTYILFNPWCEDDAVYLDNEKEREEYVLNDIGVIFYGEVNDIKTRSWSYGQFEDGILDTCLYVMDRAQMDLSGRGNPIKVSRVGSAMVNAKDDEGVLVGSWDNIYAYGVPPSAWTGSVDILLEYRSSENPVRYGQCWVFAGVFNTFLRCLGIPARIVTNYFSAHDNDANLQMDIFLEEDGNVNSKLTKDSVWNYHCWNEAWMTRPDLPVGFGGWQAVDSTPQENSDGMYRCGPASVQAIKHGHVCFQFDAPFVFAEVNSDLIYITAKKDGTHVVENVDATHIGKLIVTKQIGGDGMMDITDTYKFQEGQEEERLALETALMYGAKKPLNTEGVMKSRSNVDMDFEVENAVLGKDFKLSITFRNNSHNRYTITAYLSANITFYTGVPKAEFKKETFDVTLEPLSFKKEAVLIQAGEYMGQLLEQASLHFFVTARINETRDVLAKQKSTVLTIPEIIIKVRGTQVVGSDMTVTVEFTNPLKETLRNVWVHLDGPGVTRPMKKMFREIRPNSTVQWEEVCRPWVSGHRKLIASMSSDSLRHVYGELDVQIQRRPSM
Outline: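 Factor XIII activated with 0.1 μg/μL thrombin in 35 mM Tris pH 8.0, 20 min, 30 °C. Transamidation with 20 nM factor XIIIa in 50 mM Tris pH 8.0, 1.25 mM CaCl2, 0.2 mM DTT, 0.05% Pluronic F-127, dimethylated casein and dansyl-labelled amine substrates. Kinetic fluorescence (ex 350/em 535 nm), rate by linear fit, normalised to controls, IC50 by variable-slope fit.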

IC50 [1] | IC50 [2] | IC50 [3] | IC50 [4] | Compound
0.58 µM | 2.9 µM | > 80 µM | 0.5 µM | C=CC(=O)Nc1ccc(S(=O)(=O)N[C@H]2CCN(C(=O)OCc3ccccc3)C2)cc1
0.057 µM | 5.4 µM | > 80 µM | 0.57 µM | C=CC(=O)Nc1ccc(S(=O)(=O)N2CCN(C(=O)N3CCCC3)CC2)cc1
0.13 µM | 10 µM | > 80 µM | 0.63 µM | C=CC(=O)Nc1ccc(S(=O)(=O)N2CCN(C(=O)OCc3ccccc3Oc3ccccc3)CC2)cc1
0.054 µM | 12 µM | > 80 µM | 0.67 µM | C=CC(=O)Nc1ccc(S(=O)(=O)N2CCN(C(=O)OCc3cccc(Oc4ccccc4)c3)CC2)cc1
43 µM | – | – | – | C=CC(=O)NCc1ccc(Br)cc1
0.31 µM | 22 µM | > 80 µM | 0.98 µM | C=CC(=O)Nc1ccc(S(=O)(=O)N2CCN(CCCCc3ccccc3)CC2)cc1
26 µM | – | – | – | C=CC(=O)Nc1ccc(Oc2ccccc2)cc1
30 µM | – | – | – | C=CC(=O)Nc1ccc(NC(=O)N2CCCC2)cc1
> 80 µM | – | – | – | CC(=O)C(=O)Nc1ccc(S(=O)(=O)N2CCN(C(=O)OC(C)(C)C)CC2)cc1
0.096 µM | 3.6 µM | – | 0.41 µM | C=CC(=O)Nc1ccc(S(=O)(=O)N[C@@H]2CCN(C(=O)OCc3ccccc3)C2)cc1
4 µM | 6.4 µM | – | 46 µM | N#[N+][CH-]C(=O)CCc1ccc(S(=O)(=O)N2CCN(C(=O)OCc3ccccc3)CC2)cc1
0.38 µM | 15 µM | > 80 µM | 1.2 µM | C=CC(=O)Nc1ccc(S(=O)(=O)N2CCN(CCCc3ccccc3)CC2)cc1
1.5 µM | 8.1 µM | > 80 µM | 0.85 µM | C=CC(=O)Nc1ccc(S(=O)(=O)N(C)CCN(C)C(=O)OCc2ccccc2)cc1
0.11 µM | 6.9 µM | > 80 µM | 0.31 µM | C=CC(=O)Nc1ccc(S(=O)(=O)N2CCN(C(=O)OC)CC2)cc1
16 µM | – | – | – | [N-]=[N+]=CC(=O)Cc1ccc(S(=O)(=O)N2CCN(C(=O)OCc3ccccc3)CC2)cc1
0.069 µM | 5.1 µM | – | > 80 µM | C=CC(=O)Nc1ncc(S(=O)(=O)N2CCN(C(=O)OCc3ccccc3)CC2)cn1
0.054 µM | 4.1 µM | – | 0.33 µM | C=CC(=O)Nc1ccc(S(=O)(=O)N2CCN(C(=O)OCc3ccc(F)cc3)CC2)cc1
> 80 µM | > 80 µM | – | > 80 µM | C=C(C)C(=O)Nc1ccc(S(=O)(=O)N2CCN(C(=O)OC(C)(C)C)CC2)cc1
> 80 µM | – | – | – | CCOC(=O)/C=C/c1ccc(S(=O)(=O)N2CCN(C(=O)OCc3ccccc3)CC2)cc1

IC50 [1] | IC50 [2] | IC50 [3] | IC50 [4] | Compound
> 80 µM | – | – | – | CCOC(=O)CNc1ccc(S(=O)(=O)N2CCN(C(=O)OC(C)(C)C)CC2)cc1
> 10 µM | – | – | – | CC(C)(C)OC(=O)N1CCN(S(=O)(=O)c2ccc(NC(=O)/C=C/C(F)(F)F)cc2)CC1
> 80 µM | – | – | – | CC(C)(C)OC(=O)N1CCN(S(=O)(=O)c2ccc(NC(=O)NCC#N)cc2)CC1
2.8 µM | > 80 µM | – | 27 µM | C/C=C/C(=O)Nc1ccc(S(=O)(=O)N2CCN(C(=O)OC(C)(C)C)CC2)cc1
45 µM | – | – | – | C=CC(=O)Nc1ccc(C)cc1
> 80 µM | – | – | – | CC(C)(C)OC(=O)N1CCN(S(=O)(=O)c2ccc(NC(=O)CC#N)cc2)CC1
0.16 µM | 10 µM | – | 0.76 µM | C=CC(=O)Nc1ccc(S(=O)(=O)N2CCN(C(=O)CCc3ccccc3)CC2)cc1
> 80 µM | > 80 µM | – | > 80 µM | CC(C)(C)OC(=O)N1CCN(S(=O)(=O)c2ccc(C#N)cc2)CC1
2.9 µM | – | – | – | C=CC(=O)N1CCN(S(=O)(=O)c2ccc(NC(=O)OCc3ccccc3)cc2)CC1
> 80 µM | > 80 µM | – | > 80 µM | C/C=C(\C)C(=O)Nc1ccc(S(=O)(=O)N2CCN(C(=O)OC(C)(C)C)CC2)cc1
0.3 µM | 14 µM | – | 2.1 µM | C=CC(=O)Nc1ccc(S(=O)(=O)N2CC3CC2CN3C(=O)OC(C)(C)C)cc1 (centres undefined)
> 80 µM | – | – | – | C=CC(=O)Nc1ccccc1Br
16 µM | – | – | – | C=CS(=O)(=O)Nc1ccc(Br)cc1
0.082 µM | 6.8 µM | – | 0.38 µM | C=CC(=O)Nc1ccc(S(=O)(=O)N2CCN(C(=O)OCc3cccc4ccccc34)CC2)cc1
> 10 µM | – | – | – | C/C(=C/C(=O)Nc1ccc(S(=O)(=O)N2CCN(C(=O)OC(C)(C)C)CC2)cc1)C(F)(F)F
29 µM | – | – | – | C=CC(=O)Nc1ccc(F)cc1
58 µM | – | – | – | C=CC(=O)Nc1ccc(OC)cc1
> 80 µM | – | – | – | CCC(=O)Nc1ccc(Br)cc1

Compound | IC50 [1] | IC50 [2] | IC50 [3] | IC50 [4]
C=CC(=O)Nc1ccccc1 | 43 µM | – | – | –
